The source made the active and inactive calls. The rule behind the calls is not given here.

Assay [1] addresses T1, Transient receptor potential cation channel subfamily V member 1 (Homo sapiens, UniProt Q8NER1). The assay can be described thus: Agonist-enhancing activity in epsilon-epitope tagged TRPV1 receptor expressed in mouse NIH3T3 cells assessed as capsaicin-induced 45Ca2+ influx at 100 uM by microplate liquid scintillation counter relative to capsaicin alone. The class given is functional, cell-based. In outline:
(§1)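 Stable ε-tagged TRPV1 NIH3T3 cells. Uptake with capsaicin 2 µM, 10 min at 20°C, 0.5 µCi/well 45Ca2+ in Tris-HBSS pH 7.5. Compound up to 100 µM, 2% DMSO, from 5 mM stocks, duplicate wells per concentration. Data normalized to capsaicin-only wells (100%). Variable-slope fit gave EC50 and ΔEmax; compounds too weak to fit were given ΔEmax at the top concentration.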

Assay [2] concerns the target T1, Transient receptor potential cation channel subfamily V member 1. The assay can be described thus: Agonist activity at epsilon-epitope tagged TRPV1 receptor expressed in mouse NIH3T3 cells assessed as effect on 45Ca2+ influx by microplate liquid scintillation counter. The class given is functional, cell-based. In outline:
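NIH3T3 cells stably expressing ε-tagged TRPV1 were seeded the day before and grown at 35°C. Test compound given without capsaicin, top concentration 100 µM, 2% DMSO. 45Ca2+ uptake run 10 min at 20°C in Tris-HBSS (pH 7.5) with ascorbate, 10 µM Ca2+ and 0.8 mM Mg2+. Cells were washed, lysed in RIPA and counted by scintillation.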

Assay [3] concerns the target Transient receptor potential cation channel subfamily V member 1 (Rattus norvegicus) (UniProt O35433). The assay can be described thus: Agonist activity at TRPV1 receptor in E15 rat primary dorsal root ganglion cells assessed as effect on 45Ca2+ influx by microplate liquid scintillation counter. The class given is functional, tissue-based. In outline: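 DRGs from E15 rat embryos, enzymatically dissociated, grown 5–6 days at 35°C. Test compound given without capsaicin. 45Ca2+ uptake run 10 min at 20°C in Tris-buffered (pH 7.5) HBSS with 1 mM ascorbate, 10 µM CaCl2 and 0.8 mM MgCl2, with 0.5 µCi/well tracer. Cells were washed, lysed in RIPA and counted by scintillation.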

Assay [4] has as its target T1, Transient receptor potential cation channel subfamily V member 1. As to the kind of experiment: Agonist-enhancing activity in epsilon-epitope tagged TRPV1 receptor expressed in mouse NIH3T3 cells assessed as capsaicin-induced 45Ca2+ influx by microplate liquid scintillation counter. In kind it is functional, cell-based. In outline: as §1
Assay [5] concerns the target Transient receptor potential cation channel subfamily V member 1 (Rattus norvegicus) (UniProt O35433). As to the kind of experiment: Agonist-enhancing activity at TRPV1 receptor in E15 rat primary dorsal root ganglion cells assessed as capsaicin-induced 45Ca2+ influx by microplate liquid scintillation counter relative to capsaicin alone. In kind it is functional, tissue-based. In outline:
(§2)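 E15 rat DRG cultures grown 5–6 days at 35°C. Uptake with capsaicin ~0.5 µM, 10 min at 20°C, 0.5 µCi/well 45Ca2+ in Tris-HBSS pH 7.5. Compound up to 50 µM, 0.2% DMSO, from 25 mM stocks. Counts normalized to in-plate capsaicin-only wells (100%, 4 wells). Variable-slope sigmoid fit gave EC50, Hill slope and ΔEmax.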

Assay [6] shares this target. The assay can be described thus: Agonist-enhancing activity at TRPV1 receptor in E15 rat primary dorsal root ganglion cells assessed as capsaicin-induced 45Ca2+ influx by microplate liquid scintillation counter. In kind it is functional, tissue-based. The gist of the method: as §2
Assay [7] has as its target T2, Adenosine receptor A3 (Rattus norvegicus) (UniProt P28647).
T2 sequence (whole entry): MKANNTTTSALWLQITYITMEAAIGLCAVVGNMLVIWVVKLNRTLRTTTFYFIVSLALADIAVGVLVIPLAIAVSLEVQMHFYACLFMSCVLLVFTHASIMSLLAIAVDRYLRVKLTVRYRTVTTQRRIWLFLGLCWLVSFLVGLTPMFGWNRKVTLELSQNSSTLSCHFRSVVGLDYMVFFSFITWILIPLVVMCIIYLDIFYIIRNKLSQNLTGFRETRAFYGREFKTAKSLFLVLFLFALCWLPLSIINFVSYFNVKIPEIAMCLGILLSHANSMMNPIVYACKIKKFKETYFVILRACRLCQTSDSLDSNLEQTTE
As to the kind of experiment: Binding affinity to rat adenosine A3 receptor.

For a further assay, the target named is T3, Adenosine receptor A3 (Homo sapiens, UniProt P0DMS8).
T3 sequence (P0DMS8 whole entry): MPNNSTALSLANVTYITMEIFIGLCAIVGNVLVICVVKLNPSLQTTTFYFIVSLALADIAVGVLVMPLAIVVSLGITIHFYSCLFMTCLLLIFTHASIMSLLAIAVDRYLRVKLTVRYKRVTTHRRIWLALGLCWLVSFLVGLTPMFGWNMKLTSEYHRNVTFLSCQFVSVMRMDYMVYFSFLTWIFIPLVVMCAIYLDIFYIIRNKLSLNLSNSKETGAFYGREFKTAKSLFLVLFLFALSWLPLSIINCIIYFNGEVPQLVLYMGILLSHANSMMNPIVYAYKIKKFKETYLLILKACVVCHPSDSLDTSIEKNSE
As to the kind of experiment: Binding affinity to human adenosine A3 receptor.

T1 sequence (Q8NER1 whole entry): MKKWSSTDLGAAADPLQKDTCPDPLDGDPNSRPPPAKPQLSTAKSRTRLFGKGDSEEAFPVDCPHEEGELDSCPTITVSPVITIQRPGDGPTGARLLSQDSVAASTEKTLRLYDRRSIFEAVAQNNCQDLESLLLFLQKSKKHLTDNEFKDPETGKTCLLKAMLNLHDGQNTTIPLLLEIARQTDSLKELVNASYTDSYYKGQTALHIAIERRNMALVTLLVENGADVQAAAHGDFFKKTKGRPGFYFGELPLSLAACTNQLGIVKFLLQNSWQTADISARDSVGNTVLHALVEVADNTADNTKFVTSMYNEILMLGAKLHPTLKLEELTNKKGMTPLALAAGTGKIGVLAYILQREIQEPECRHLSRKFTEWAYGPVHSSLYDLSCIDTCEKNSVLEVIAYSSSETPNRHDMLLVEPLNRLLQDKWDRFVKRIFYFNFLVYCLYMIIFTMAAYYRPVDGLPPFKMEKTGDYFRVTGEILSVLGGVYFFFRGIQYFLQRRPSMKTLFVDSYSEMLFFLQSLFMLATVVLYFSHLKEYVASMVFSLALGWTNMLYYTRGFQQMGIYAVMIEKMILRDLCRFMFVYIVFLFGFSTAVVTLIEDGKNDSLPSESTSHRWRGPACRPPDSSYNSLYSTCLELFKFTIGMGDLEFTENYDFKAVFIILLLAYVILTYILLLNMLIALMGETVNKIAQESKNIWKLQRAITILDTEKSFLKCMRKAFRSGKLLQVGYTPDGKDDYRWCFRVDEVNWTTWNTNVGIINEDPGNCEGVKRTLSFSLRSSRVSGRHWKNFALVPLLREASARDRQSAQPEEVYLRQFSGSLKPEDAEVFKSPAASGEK
Transient receptor potential cation channel subfamily V member 1 (Rattus norvegicus), sequence (O35433 whole entry): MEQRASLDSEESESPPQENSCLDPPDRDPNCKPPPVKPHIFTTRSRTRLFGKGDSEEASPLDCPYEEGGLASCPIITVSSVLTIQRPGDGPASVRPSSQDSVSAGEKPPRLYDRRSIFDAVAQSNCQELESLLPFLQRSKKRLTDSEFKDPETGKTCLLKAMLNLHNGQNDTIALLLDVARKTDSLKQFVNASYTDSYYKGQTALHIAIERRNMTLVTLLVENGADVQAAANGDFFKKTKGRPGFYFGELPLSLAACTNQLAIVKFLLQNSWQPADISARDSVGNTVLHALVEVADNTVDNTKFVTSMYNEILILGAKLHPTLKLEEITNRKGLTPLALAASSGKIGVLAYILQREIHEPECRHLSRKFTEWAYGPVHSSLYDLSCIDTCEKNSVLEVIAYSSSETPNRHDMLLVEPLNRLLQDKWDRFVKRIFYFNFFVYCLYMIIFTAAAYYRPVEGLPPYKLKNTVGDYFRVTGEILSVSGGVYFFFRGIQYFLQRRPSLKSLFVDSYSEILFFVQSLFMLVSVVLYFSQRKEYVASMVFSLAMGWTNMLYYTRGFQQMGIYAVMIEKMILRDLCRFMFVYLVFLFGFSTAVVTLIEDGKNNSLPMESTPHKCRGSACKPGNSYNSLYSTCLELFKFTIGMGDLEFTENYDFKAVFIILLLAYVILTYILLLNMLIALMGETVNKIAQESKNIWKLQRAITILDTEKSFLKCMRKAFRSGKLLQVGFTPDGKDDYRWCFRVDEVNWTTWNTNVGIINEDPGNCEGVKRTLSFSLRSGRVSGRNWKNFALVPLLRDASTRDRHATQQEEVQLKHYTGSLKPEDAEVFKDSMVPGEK

By Emax is commonly meant the size of the effect at its maximum, as opposed to the concentration needed. For `CCOC(=O)C1=C(c2cccc(Cl)c2)NC(C)=C(C(=O)SCCc2ccccc2)C1CC` (racemic), the Emax in assay [1] was determined as 194%. The result in assay [2] and in assay [3] was inactive.

By EC50 is commonly meant the concentration that produces a half-maximal response. As for `CCOC(=O)C1=C(C)NC(c2cccc(F)c2)=C(C(=O)OCC)C1CC` (racemic), the EC50 in assay [4] turned out to be 26.7 µM. In addition, the maximal response (Emax) came to 403% in assay [1] and 206% in assay [5]. For the same molecule, the outcome in assay [2] and in assay [3] was inactive.

Regarding `CCOC(=O)C1=C(C)NC(c2ccc(F)cc2)=C(C(=O)OCC)C1CC` (racemic), the concentration giving a half-maximal response (EC50) in assay [4] amounted to 29.2 µM. Besides, the results for the Emax in assay [1] and in assay [5] were 372% and 175%, respectively. The result in assay [2] and in assay [3] was inactive.

On to `CCOC(=O)C1=C(c2ccc(F)cc2)NC(C)=C(C(=O)SCC)C1CC` (racemic), for which, in assay [4], the EC50 was 28.4 µM. Besides, the Emax in assay [1] came to 409%. Moreover, the outcome in assay [2] and in assay [3] was inactive.

As to `COC(=O)C1=C(C)NC(C)=C(C(=O)OCCN(C)Cc2ccccc2)C1c1cccc([N+](=O)[O-])c1` (centres undefined), the result in assay [4] and in assay [6] was inactive.

As to `CCOC(=O)C1=C(c2ccccc2F)NC(C)=C(C(=O)SC(C)C)C1CC` (racemic), the Emax in assay [1] was found to be 124%. Also, the result in assay [2] and in assay [3] was inactive.

As to `CCOC(=O)C1=C(c2ccc3ccccc3c2)NC(C)=C(C(=O)SCC)C1CC` (racemic), the maximal effect (Emax) in assay [1] was determined as 116%. Also, the outcome in assay [2] and in assay [3] was inactive.

`CCCC1C(C(=O)SCCc2ccccc2)=C(C)NC(c2ccccc2)=C1C(=O)OCC` (racemic): the EC50 in assay [4] was found to be 27.6 µM. Moreover, the results for the Emax in assay [1] and in assay [5] were 360% and 231%, respectively. The result in assay [2] and in assay [3] was inactive.

For the molecule `CCOC(=O)C1=C(c2ccccc2)N=C(C)/C(=C(/O)OCC)C1CC` (centres undefined), the maximum response (Emax) in assay [1] came to 383%. Also, the outcome in assay [7], in assay [2] and in assay [3] was inactive.

On to `CCOC(=O)C1=C(c2ccc([N+](=O)[O-])cc2)NC(C)=C(C(=O)SCCc2ccccc2)C1CC` (racemic), for which the Emax in assay [1] stood at 101%; in assay [5] it was 117%. Besides, the outcome in assay [2] and in assay [3] was inactive.

`CCOC(=O)C1=C(c2ccc([N+](=O)[O-])cc2)NC(C)=C(C(=O)SCc2ccccc2)C1CC` (racemic): in assay [1], the Emax is 98%. In addition, the outcome in assay [2] and in assay [3] was inactive.

As to `CCOC(=O)C1=C(c2ccccc2)N=C(C)/C(=C(/O)SCC)C1CC` (centres undefined), the concentration giving a half-maximal response (EC50) in assay [4] was determined as 28.1 µM. In assay [1], the Emax was 435%. In addition, the result in assay [7], in assay [2] and in assay [3] was inactive.

In general, Ki refers to the dissociation constant of the complex between target and ligand, obtained from inhibition or displacement. A higher Ki goes with weaker binding. Regarding `CCCC1=NC(c2ccccc2)=C(C(=O)OCC)C(CC)/C1=C(\O)SCC` (centres undefined), the Emax in assay [1] stood at 148%. Also, at Adenosine receptor A3, the affinity, expressed as Ki, was 2.09 µM. Besides, the result in assay [7], in assay [2] and in assay [3] was inactive.

As to `CCOC(=O)C1=C(c2ccccc2F)NC(C)=C(C(=O)SCC)C1CC` (racemic), the Emax in assay [1] worked out at 198%. In addition, the result in assay [2] and in assay [3] was inactive.

Take `CCOC(=O)C1=C(c2ccccc2)N=C(C)/C(=C(/O)OCC)C1C(OC)OC` (centres undefined): in assay [1], the Emax worked out at 114%. The molecule also registered a Ki on Adenosine receptor A3 of 15.3 µM. For the same molecule, the outcome in assay [7], in assay [2] and in assay [3] was inactive.

Turning to `CCOC(=O)C1=C(c2ccc(F)cc2)NC(C)=C(C(=O)SCCc2ccccc2)C1CC` (racemic), the EC50 in assay [4] was found to be 51.6 µM. Further, the Emax in assay [1] is 232%; in assay [5], 148%. For the same molecule, the result in assay [2] and in assay [3] was inactive.

As for `CO/C(O)=C1\C(C)=NC(C)=C([N+](=O)[O-])[C@H]1c1ccccc1C(F)(F)F`, the result in assay [4] and in assay [6] was inactive.

On to `CCOC(=O)C1=C(c2ccc(C#N)cc2)NC(C)=C(C(=O)SCC)C1CC` (racemic), for which the Emax in assay [1] was found to be 129%. For the same molecule, the result in assay [2] and in assay [3] was inactive.

Consider `CCOC(=O)C1=C(c2ccccc2F)NC(C)=C(C(=O)SCc2ccccc2)C1CC` (racemic), for which the Emax in assay [1] worked out at 123%. Further, the outcome in assay [2] and in assay [3] was inactive.

Take `CCOC(=O)C1=C(c2ccccc2F)NC(C)=C(C(=O)SCCc2ccccc2)C1CC` (racemic): the Emax in assay [1] was determined as 117%. Further, the outcome in assay [2] and in assay [3] was inactive.

With `CCCC1C(C(=O)SCC)=C(C)NC(c2cccc(Cl)c2)=C1C(=O)OCC` (racemic), the Emax in assay [1] stood at 177%. Further, the result in assay [2] and in assay [3] was inactive.

Take `CCOC(=O)C1=C(c2ccccc2)N=C(CC)/C(=C(/O)SCC)C1CC` (centres undefined): the Emax in assay [1] was 257%. The outcome in assay [7], in assay [2] and in assay [3] was inactive.

As for `CCOC(=O)C1=C(C2CCCCC2)NC(C)=C(C(=O)SCC)C1CC` (racemic), the Emax in assay [1] was 87%. The outcome in assay [2] and in assay [3] was inactive.

Take `CCCC1C(C(=O)OCC)=C(c2ccccc2)N=C(C)/C1=C(/O)SCC` (centres undefined): the EC50 in assay [4] stood at 22.4 µM. The maximal effect (Emax) in assay [1] turned out to be 364%; in assay [5], 318%. For the same molecule, the result in assay [7], in assay [2] and in assay [3] was inactive.

For `CCOC(=O)C1=C(C)NC(c2cccc(Cl)c2)=C(C(=O)OCC)C1CC` (racemic), the EC50 in assay [4] was 17.1 µM. Further, the Emax in assay [1] was 347%; in assay [5], 259%. Moreover, the outcome in assay [2] and in assay [3] was inactive.

For the molecule `CCOC(=O)C1=C(c2ccc(F)cc2)NC(C)=C(C(=O)SCC)C1C1CC1` (racemic), the Emax in assay [1] worked out at 175%. Moreover, the outcome in assay [2] and in assay [3] was inactive.

For `CCOC(=O)C1=C(c2cccc(F)c2)NC(C)=C(C(=O)SCC)C1CC` (racemic), the half-maximal effective concentration (EC50) in assay [4] is 21.8 µM. Further, the Emax in assay [1] came to 446%; in assay [5], 198%. Moreover, the outcome in assay [2] and in assay [3] was inactive.

The values above are taken from ChEMBL document CHEMBL1152227, “Structure-activity relationships of 1,4-dihydropyridines that act as enhancers of the vanilloid receptor 1 (TRPV1)” (Bioorg Med Chem, 2008).
